Paper PMC12254776 (Acta Pharmaceutica Sinica. B, 2025)

Tests used:
[1] = system: RM-1 cells; experiment: MTT cytotoxicity assay against RM-1 cells; format: cell-based, mouse; details: for effect of GSP on the sensitivity of cells to the drug: GSP at an ineffective concentration of 0.5 μmol/L
Procedure, shortened: (§1)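 Cells were seeded at 2 × 10³ per well and grown for 12 h at 37 ℃, 5% CO₂. RM-1, 4T1 and L02 were kept in RPMI 1640 with 10% FBS; 3T3 in DMEM/F-12 with 10% FBS. […] MTT (5 mg/mL stock) was added for 4 h, formazan was dissolved in DMSO, and absorbance was read at 492 nm.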

[2] = system: 4T1 cells; experiment: MTT cytotoxicity assay against 4T1 cells; format: cell-based, mouse; details: 48 h
Procedure, shortened: as §1

[3] = system: 3T3 cells; experiment: MTT cytotoxicity assay against 3T3 cells; format: cell-based, mouse
Procedure, shortened: as §1

[4] = system: L02 cells; experiment: MTT cytotoxicity assay against L02 cells; format: cell-based, human
Procedure, shortened: as §1

[5] = system: RM-1 cells; experiment: Live/dead cell co-staining; format: cell-based, mouse; details: 100 nmol/L CTX equivalent and/or 300 nmol/L GSP equivalent, 24 h
Procedure, shortened: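 RM-1 cells were seeded on coverslips at 5 × 10⁴ cells/well and grown for 12 h. […] Cells were stained with Calcein-AM (live) and PI (dead) for 30 min and imaged by confocal microscopy. Untreated cells were the control.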

[6] = system: Bcl-2; experiment: Western blotting of Bcl-2 in RM-1 cells; format: cell-based, mouse; details: 10 nmol/L CTX equivalent and/or 30 nmol/L GSP equivalent, 40 h
[7] = system: RM-1 cells; experiment: Mitochondrial membrane potential assay; format: cell-based, mouse; details: green = low potential
Procedure, shortened: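 Cells were stained with JC-1 working solution at 37 ℃ for 20 min, washed twice in cold JC-1 buffer and imaged by confocal microscopy (red aggregates, green monomers). Depolarization was quantified in ImageJ. For flow cytometry, cells seeded at 5 × 10⁴/well were trypsinised before staining. Untreated cells were the control.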

[8] = system: RM-1 prostate tumor; experiment: In vivo antitumor efficacy, RM-1 prostate tumor-bearing C57BL/6 mice; parameters: species or system mouse; details: 4 mg/kg CTX equivalent and/or 7.5 mg/kg GSP equivalent, i.v., every three days, three injections
[9] = system: RM-1 prostate tumor; experiment: GSP-rendered ultra-low-dose chemotherapeutic window in vivo; parameters: species or system mouse; details: five injections
Procedure, shortened: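 Male C57BL/6 mice were given 5 × 10⁶ RM-1 cells in 100 μL PBS subcutaneously in the right rear flank. […] Dosing was i.v. every other day, five injections. Tumor volume and body weight were recorded daily. Blood was taken one day after the last dose; organs were taken for H&E.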

[10] = system: testosterone; experiment: Serum testosterone; format: in vivo, mouse; details: 4 mg/kg CTX equivalent and/or 7.5 mg/kg GSP equivalent, three injections
[11] = 14.9 mg/kg GSP equivalent, i.v.

Structure (SMILES): O=C1[O][Pt]2([NH][C@@H]3CCCC[C@H]3[NH]2)[O]C1=O [OXP, oxaliplatin]
- effect of GSP on the sensitivity of cells to the drug [1]: dramatically augmented

Structure (SMILES): CC(=O)O[C@@]12CO[C@@H]1C[C@H](O)[C@@]1(C)C(=O)[C@H](O)C3=C(C)[C@@H](OC(=O)[C@H](O)[C@@H](NC(=O)OC(C)(C)C)c4ccccc4)C[C@@](O)([C@@H](OC(=O)c4ccccc4)[C@H]21)C3(C)C [DTX, docetaxel]
- effect of GSP on the sensitivity of cells to the drug [1]: dramatically augmented

Structure (SMILES): N.N.[Cl][Pt][Cl] [DDP, cisplatin]
- effect of GSP on the sensitivity of cells to the drug [1]: dramatically augmented

Structure (SMILES): Cc1cc2c(C(C)C)c(O)c(O)c(C=O)c2c(O)c1-c1c(C)cc2c(C(C)C)c(O)c(O)c(C=O)c2c1O [GSP, Gossypol]
- cytotoxicity (in words) ([1]; MTT, 48 h): almost no cytotoxicity
- cytotoxicity (in words) [2]: almost no cytotoxicity
- cytotoxicity (in words) ([3]; MTT, 48 h): almost no cytotoxicity
- cytotoxicity (in words) ([4]; MTT, 48 h): almost no cytotoxicity
- cell death in live/dead staining [5]: only a small portion of cells
- expression of Bcl-2 protein [6]: significantly down-regulated the expression of Bcl-2
- mitochondrial membrane potential change (JC-1 fluorescence, in words) [7]: negligible impact
- antitumor activity (tumor growth) [8]: moderate antitumor activity
- antitumor effects [9, 11]: moderate antitumor effects
- body weight of tumor-bearing mice [9, 11]: decreased significantly
- liver tissue sections (H&E) [9, 11]: some degree of liver injury

Structure (SMILES): CO[C@H]1C(=O)[C@]2(C)[C@@H](OC)C[C@H]3OC[C@@]3(OC(C)=O)[C@H]2[C@H](OC(=O)c2ccccc2)[C@]2(O)C[C@H](OC(=O)[C@H](O)[C@@H](NC(=O)OC(C)(C)C)c3ccccc3)C(C)=C1C2(C)C [CTX, Cabazitaxel]
- reduction in IC50 values in the presence of GSP ([1]; 0.5 μmol/L GSP): ≥ 100 fold
- effect of GSP on the sensitivity of cells to the drug [1]: dramatically augmented
- effect of GSP on the cytotoxicity of the drug ([3]; 500 nmol/L GSP): little effect
- effect of GSP on the cytotoxicity of the drug ([4]; 500 nmol/L GSP): little effect
- cell death in live/dead staining [5]: only a small portion of cells
- mitochondrial membrane potential change (JC-1 fluorescence, in words) [7]: green fluorescence signals were significantly enhanced
- antitumor activity (tumor growth) [8]: moderate antitumor activity
- serum testosterone [10]: no change in serum testosterone
- body weight ([9]; CTX dose gradient 1–8 mg/kg): dramatic weight loss
- hepatorenal function indicators and whole blood indexes ([9]; CTX dose gradient 1–8 mg/kg): abnormalities in hepatorenal function indicators and pancytopenia
- toxicity (weight loss, death) ([9]; high doses 4, 6 and 8 mg/kg CTX equivalent, i.v.): serious toxic side effects
- anti-tumor effects ([9]; low doses 1 and 2 mg/kg CTX equivalent, i.v.): negligible anti-tumor effects

Structure (SMILES): Nc1ccn([C@@H]2O[C@H](CO)[C@@H](O)C2(F)F)c(=O)n1 [GEM, gemcitabine]
- effect of GSP on the sensitivity of cells to the drug [1]: dramatically augmented

Structure (SMILES): COc1cccc2c1C(=O)c1c(O)c3c(c(O)c1C2=O)C[C@@](O)(C(=O)CO)C[C@@H]3O[C@H]1C[C@H](N)[C@H](O)[C@H](C)O1 [DOX, doxorubicin]
- effect of GSP on the sensitivity of cells to the drug [1]: dramatically augmented
